Measurements published in ChEMBL document CHEMBL1649429, “Novel plasmid-encoded ceftazidime-hydrolyzing CTX-M-53 extended-spectrum beta-lactamase from Salmonella enterica serotypes Westhampton and Senftenberg” (Antimicrob Agents Chemother, 2009).

Tests used:
[1] = substrate: CC(C)(O/N=C(\C(=O)N[C@@H]1C(=O)N2C(C(=O)[O-])=C(C[n+]3ccccc3)CS[C@H]12)c1csc(N)n1)C(=O)O; settings: Escherichia coli
[2] = substrate: C[C@H]1[C@H](NC(=O)/C(=N\OC(C)(C)C(=O)O)c2csc(N)n2)C(=O)N1S(=O)(=O)O; settings: Escherichia coli
[3] = substrate: CC(C)(O/N=C(\C(=O)N[C@@H]1C(=O)N2C(C(=O)[O-])=C(C[n+]3ccccc3)CS[C@H]12)c1csc(N)n1)C(=O)O; settings: Escherichia coli; remark: listed apart in the source
[4] = substrate: C[C@H]1[C@H](NC(=O)/C(=N\OC(C)(C)C(=O)O)c2csc(N)n2)C(=O)N1S(=O)(=O)O; settings: Escherichia coli; remark: listed apart in the source
[5] = substrate: CC(=O)OCC1=C(C(=O)O)N2C(=O)[C@@H](NC(=O)Cc3cccs3)[C@H]2SC1; assay: (§1) Activity of Salmonella enterica serotype Westhampton beta-lactamase CTX-M-53; settings: Salmonella enterica subsp. enterica serovar Westhampton
In short: (§2)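 CTX-M-53 was purified from E. coli DH5 carrying recombinant pCTX-M-53, grown in brain heart infusion with cefotaxime 2 µg/ml for 18 h at 37°C. Cells were sonicated in 20 mM MES-NaOH pH 6.0, and nucleic acids removed with spermine. The enzyme was purified by SP Sepharose ion exchange and Superose 12 gel filtration. Km and kcat were measured by computerized microacidimetry, three determinations each.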

[6] = substrate: CC1(C)S[C@@H]2[C@H](NC(=O)[C@H](C(=O)O)c3ccsc3)C(=O)N2[C@H]1C(=O)O; assay: as §1; settings: Salmonella enterica subsp. enterica serovar Westhampton
In short: as §2

[7] = substrate: CCN1CCN(C(=O)N[C@@H](C(=O)N[C@@H]2C(=O)N3[C@@H]2SC(C)(C)[C@@H]3C(=O)O)c2ccccc2)C(=O)C1=O; assay: as §1; settings: Salmonella enterica subsp. enterica serovar Westhampton
In short: as §2

[8] = substrate: C[C@H]1[C@H](NC(=O)/C(=N\OC(C)(C)C(=O)O)c2csc(N)n2)C(=O)N1S(=O)(=O)O; assay: as §1; settings: Salmonella enterica subsp. enterica serovar Westhampton
In short: as §2

[9] = substrate: CO/N=C(\C(=O)N[C@@H]1C(=O)N2C(C(=O)O)=C(COC(C)=O)CS[C@H]12)c1csc(N)n1; assay: as §1; settings: Salmonella enterica subsp. enterica serovar Westhampton
In short: as §2

[10] = substrate: CC1(C)S[C@@H]2[C@H](NC(=O)[C@H](N)c3ccc(O)cc3)C(=O)N2[C@H]1C(=O)O; assay: as §1; settings: Salmonella enterica subsp. enterica serovar Westhampton
In short: as §2

[11] = substrate: CO/N=C(\C(=O)N[C@@H]1C(=O)N2C(C(=O)O)=C(COC(N)=O)CS[C@H]12)c1ccco1; assay: as §1; settings: Salmonella enterica subsp. enterica serovar Westhampton
In short: as §2

[12] = substrate: CC1(C)S[C@@H]2[C@H](NC(=O)Cc3ccccc3)C(=O)N2[C@H]1C(=O)O; assay: as §1; settings: Salmonella enterica subsp. enterica serovar Westhampton
In short: as §2

[13] = substrate: CO/N=C(\C(=O)N[C@@H]1C(=O)N2C(C(=O)[O-])=C(C[n+]3cccc4c3CCC4)CS[C@H]12)c1csc(N)n1; assay: as §1; settings: Salmonella enterica subsp. enterica serovar Westhampton
In short: as §2

[14] = substrate: CC(C)(O/N=C(\C(=O)N[C@@H]1C(=O)N2C(C(=O)[O-])=C(C[n+]3ccccc3)CS[C@H]12)c1csc(N)n1)C(=O)O; assay: as §1; settings: Salmonella enterica subsp. enterica serovar Westhampton
In short: as §2

[15] = substrate: CC(=O)OCC1=C(C(=O)O)N2C(=O)[C@@H](NC(=O)Cc3cccs3)[C@H]2SC1; assay: (§3) Ratio of Kcat/Km for Salmonella enterica serotype Westhampton beta-lactamase CTX-M-53; settings: Salmonella enterica subsp. enterica serovar Westhampton
In short: as §2

[16] = substrate: CC1(C)S[C@@H]2[C@H](NC(=O)[C@H](C(=O)O)c3ccsc3)C(=O)N2[C@H]1C(=O)O; assay: as §3; settings: Salmonella enterica subsp. enterica serovar Westhampton
In short: as §2

[17] = substrate: CCN1CCN(C(=O)N[C@@H](C(=O)N[C@@H]2C(=O)N3[C@@H]2SC(C)(C)[C@@H]3C(=O)O)c2ccccc2)C(=O)C1=O; assay: as §3; settings: Salmonella enterica subsp. enterica serovar Westhampton
In short: as §2

[18] = substrate: C[C@H]1[C@H](NC(=O)/C(=N\OC(C)(C)C(=O)O)c2csc(N)n2)C(=O)N1S(=O)(=O)O; assay: as §3; settings: Salmonella enterica subsp. enterica serovar Westhampton
In short: as §2

[19] = substrate: CO/N=C(\C(=O)N[C@@H]1C(=O)N2C(C(=O)O)=C(COC(C)=O)CS[C@H]12)c1csc(N)n1; assay: as §3; settings: Salmonella enterica subsp. enterica serovar Westhampton
In short: as §2

[20] = substrate: CC1(C)S[C@@H]2[C@H](NC(=O)[C@H](N)c3ccc(O)cc3)C(=O)N2[C@H]1C(=O)O; assay: as §3; settings: Salmonella enterica subsp. enterica serovar Westhampton
In short: as §2

[21] = substrate: CO/N=C(\C(=O)N[C@@H]1C(=O)N2C(C(=O)O)=C(COC(N)=O)CS[C@H]12)c1ccco1; assay: as §3; settings: Salmonella enterica subsp. enterica serovar Westhampton
In short: as §2

[22] = substrate: CC1(C)S[C@@H]2[C@H](NC(=O)Cc3ccccc3)C(=O)N2[C@H]1C(=O)O; assay: as §3; settings: Salmonella enterica subsp. enterica serovar Westhampton
In short: as §2

[23] = substrate: CO/N=C(\C(=O)N[C@@H]1C(=O)N2C(C(=O)[O-])=C(C[n+]3cccc4c3CCC4)CS[C@H]12)c1csc(N)n1; assay: as §3; settings: Salmonella enterica subsp. enterica serovar Westhampton
In short: as §2

[24] = substrate: CC(C)(O/N=C(\C(=O)N[C@@H]1C(=O)N2C(C(=O)[O-])=C(C[n+]3ccccc3)CS[C@H]12)c1csc(N)n1)C(=O)O; assay: as §3; settings: Salmonella enterica subsp. enterica serovar Westhampton
In short: as §2

B1: Beta-lactamase CTX-M-16 (Escherichia coli), Q939N4 (protein)
chain: MVTKRVQRMMFAAAACIPLLLGSAPLYAQTSAVQQKLAALEKSSGGRLGVALIDTADNTQVLYRGDERFPMCSTSKVMAAAAVLKQSETQKQLLNQPVEIKPADLVNYNPIAEKHVNGTMTLAELSAAALQYSDNTAMNKLIAQLGGPGGVTAFARAIGDETFRLDRTEPTLNTAIPGDPRDTTTPRAMAQTLRQLTLGHALGETQRAQLVTWLKGNTTGAASIRAGLPTSWTAGDKTGSGGYGTTNDIAVIWPQGRAPLVLVTYFTQPQQNAESRRDVLASAARIIAEGL
Question: What does the source list for B1?
Answer: kcat/Km [1]: 0.04 s⁻¹; Km [2]: 17 µM

B2: Beta-lactamase CTX-M-27 (Escherichia coli), Q840M4 (protein)
chain: MVTKRVQRMMFAAAACIPLLLGSAPLYAQTSAVQQKLAALEKSSGGRLGVALIDTADNTQVLYRGDERFPMCSTSKVMAAAAVLKQSETQKQLLNQPVEIKPADLVNYNPIAEKHVNGTMTLAELSAAALQYSDNTAMNKLIAQLGGPGGVTAFARAIGDETFRLDRTEPTLNTAIPGDPRDTTTPRAMAQTLRQLTLGHALGETQRAQLVTWLKGNTTGAASIRAGLPTSWTVGDKTGSGGYGTTNDIAVIWPQGRAPLVLVTYFTQPQQNAESRRDVLASAARIIAEGL
Question: Which kcat/Km [3] does the source give for B2 here?
Answer: 0.01 s⁻¹

Question: What about the Km [4] of the same protein?
Answer: 17 µM

B3: Extended-spectrum beta-lactamase CTX-M-53 (Salmonella enterica subsp. enterica serovar Westhampton), Q2XPY6 (protein)
chain: MVKKSLRQFTLMATATVTLLLGSVPLYAQTVDVQQKLAELEQQSGGRLGVALINTADNSQILYRADERFAMCSTSKVMAVAAVLKKSESEPNLLNQRVEIKKSDLVNYNPIAEKHVNGTMSLAELSAAALQYSDNVAMNKLIAHVGGPASVTAFARQLGDETFRLDRTEPTLNTAIPGDPRDTTSPRAMAQTLRNLTLGKALGDSQRAQLVTWMKGNTTGAASIQAGLPASWVVGDKTGSGGYGTTNDIAVIWPKDRAPLILVIYFTQPQPKAESRRDVLASAAKIVTDGL
Question: What does the source list for B3?
Answer: Km [5]: 122 µM; kcat [5]: 2000 s⁻¹; Km [6]: 18 µM; kcat [6]: 10 s⁻¹; Km [7]: 12 µM; kcat [7]: 90 s⁻¹; Km [8]: 14 µM; kcat [8]: 4 s⁻¹; Km [9]: 180 µM; kcat [9]: 585 s⁻¹; Km [10]: 40 µM; kcat [10]: 85 s⁻¹; Km [11]: 80 µM; kcat [11]: 292 s⁻¹; Km [12]: 10 µM; kcat [12]: 135 s⁻¹; Km [13]: 125 µM; kcat [13]: 710 s⁻¹; Km [14]: 174 µM; kcat [14]: 14 s⁻¹; kcat/Km [15]: 1.64e+07 M⁻¹ s⁻¹; kcat/Km [16]: 500000 M⁻¹ s⁻¹; kcat/Km [17]: 7.5e+06 M⁻¹ s⁻¹; kcat/Km [18]: 300000 M⁻¹ s⁻¹; kcat/Km [19]: 3.2e+06 M⁻¹ s⁻¹; kcat/Km [20]: 2.1e+06 M⁻¹ s⁻¹; kcat/Km [21]: 3.6e+06 M⁻¹ s⁻¹; kcat/Km [22]: 1.35e+07 M⁻¹ s⁻¹; kcat/Km [23]: 5.7e+06 M⁻¹ s⁻¹; kcat/Km [24]: 100000 M⁻¹ s⁻¹
